Source: PubChem BioAssay (several laboratories)
STAT3 inh – STAT3 signaling inhibition | U3A cells, IL-6 STAT3-luciferase reporter, luminescence; host cell line lacks STAT1 | inhibition, % at 5.5 µM | 0.89% of 190,000 active | AID 862;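 active = inhibition above the mean inhibition across all screened compounds plus 3 SD, cut at about 44% in these data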;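 also: 0% = DMSO only wells and 100% = 100 µM nifuroxazide control wells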
APP 5'UTR act – activates APP 5'UTR luciferase reporter. SH-SY5Y APP 5'UTR luciferase reporter, luminescence; zero percent = DMSO vehicle wells. activation, % at 2 µM. 1% of 190,000 active. AID 1276;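 active = activation above a set limit, based on mean plus 3 SD of controls, cut at about 140% in these data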
STAT3 activator – increases IL-6 driven STAT3 reporter signal. AID 871. U3A cells, IL-6 STAT3-luciferase reporter, luminescence; 100% = signal with IL-6 EC80 alone. 0.91% of 190,000 active. activation (% of control), % at 5.6 µM;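 active = activation above the screen-wide mean of compound activation plus 3 SD, cut at about 130% in these data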;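 also: 0% = background luminescence of wells with medium and substrate only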
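Material: human STAT1-deficient U3A cells with stable STAT3-luciferase reporter / Probe or stimulus: IL-6 stimulus at 33 ng/mL final / Schedule: 1 h compound pre-exposure, 6 h IL-6 stimulation, 37 °C / Technique: luminescence / Read-out basis: percent of IL-6-only median luminescence / Control set: IL-6-only high control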
NF-kB neuron act – NF-kB expression increase, human neuronal cells. NF-kB reporter expression; active compounds read high. fold change at 12.5 µM. 1.6% of 190,000 active; in the data active = fold change above about 3.3
STAT1 activator – STAT1 signaling activation; NIH 3T3 STAT1-luciferase reporter, IFN-gamma, luminescence; 100% = IFN-gamma alone, no compound; activation (% of control), % at 5.5 µM; 2.6% of 200,000 active;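 active = activation above the screen-wide mean activation plus 3 SD, cut at about 130% in these data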;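 also: raw ratio to IFN-gamma control signal so 100% means no change and 0% no light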
STAT1 blocker – inhibitors of IFN-gamma induced STAT1 signaling. NIH 3T3 STAT1-luciferase reporter, luminescence. inhibition, % at 5.5 µM. 0.35% of 200,000 active;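 active = inhibition above a set limit, the mean inhibition across all tested compounds plus 3 SD, cut at about 34% in these data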;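 also: 0% = IFN-gamma with DMSO and 100% = IFN-gamma with 300 µM nifuroxazide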
Active calls of the source: *; . = no result given. Rows were chosen to be rich in hits. Some 5.1% of all compounds tested hit in one or more screens of this group.

SMILES	STAT3 inh	APP 5'UTR act	STAT3 activator	NF-kB neuron act	STAT1 activator	STAT1 blocker
O=C1C(Nc2ccc(O)cc2)=C/C(=N/S(=O)(=O)c2cccs2)c2ccccc21	86*	-54	26	0.14	15	90*
COc1ccc(-n2c(C)cc(C(=O)CN3C(=O)c4ccccc4C3=O)c2C)cc1	-10	-5	107	1.1	134*	-37
Cn1nnnc1SCC(=O)Nc1ccc2c(c1)OCO2	4	-2	100	1.9	141*	-49
C=CS(=O)(=O)c1sc(Cl)c(N2CCOCC2)c1[N+](=O)[O-]	16	-31	92	1.1	129*	-33
CCCC(=O)Nc1ccc(NC(=S)NC(=O)c2cccs2)cc1	-1	4	104	1.1	107	-10
CCOC(=O)C=C1CCN(c2ncc(C(F)(F)F)cc2Cl)CC1	26	7	83	1	102	0
Cc1cccn2cc(CSc3ccccc3N)nc12	12	-3	90	3.2	139*	-65
Oc1oc(-c2ccccc2)nc1/C=N/c1nccs1	21	15	84	1.8	114	-15
O=S(=O)(N/N=C\C=C\c1ccccc1)c1ccc(Cl)cc1	3	-8	104	1	102	-3
N/C(=N\NC(=O)c1ccccc1Cl)c1cc2ccccc2oc1=O	-11	0	117	1.2	102	-3
COc1nc(C)ccc1-c1noc(-c2ccccn2)n1	38	24	70	4.2*	124	-26
O=C(CC1NCCc2ccccc21)Nc1ccc(Cl)cc1 (stereo unspecified)	-41	6	133*	0.99	97	1
C/C(=N\NC(=S)Nc1cccc(C)c1)c1ccccc1	13	3	95	1.6	107	-8
Cc1cccc(Nc2ncnc3ccccc23)c1	22	21	84	1.5	108	-9
COc1ccc(NC(=O)c2cccs2)cc1	2	66	102	3	140*	-40
N/C(=N\OC(=O)CCCOc1ccc(Cl)cc1Cl)c1ccncc1	8	-1	97	1.1	104	-7
COc1ccc(-c2cc(C(=O)Nc3ccccc3SC)no2)cc1OC	21	12	86	1.2	97	3
CNCC(=O)N1CCN(c2ncc(C(F)(F)F)cc2Cl)CC1	-6	8	107	0.92	107	-8
Cc1ccc(OCC(=O)NCc2ccccn2)c(Br)c1	7	30	97	2.1	141*	-45
NC(=O)NCCC1=CCCCC1	3	-17	98	1	98	2
Oc1ccc(Br)cc1/C=N/N1CCN(Cc2ccccc2)CC1	-3	-4	102	2.9	105	-6
O=C(/C=C/c1ccccc1F)c1cccc([N+](=O)[O-])c1	-15	22	114	1.2	105	-6
Cc1[nH]n(-c2ccc(Cl)cc2)c(=O)c1C(=O)c1ccccc1	0	11	102	1.2	118	-21
COc1ccc(-c2nc3c(Br)c(N)c(Br)cc3o2)cc1	-88	113	178*	1.7	135*	-39
CCN1CCN(Cc2ccc(NC(=O)Nc3ccccc3Cl)cc2)CC1	14	141*	89	2.5	118	-18
SMILES	STAT3 inh	APP 5'UTR act	STAT3 activator	NF-kB neuron act	STAT1 activator	STAT1 blocker
COc1cccc(NC(=O)c2cnsn2)c1	0	-1	100	1.4	112	-13
COc1cc(CO)cc(Br)c1OCC(=O)Nc1cccc2ccccc12	-1	0	107	0.89	102	-4
COC(=O)C(O)(NC(=O)OCc1ccccc1)C(F)(F)F (stereo unspecified)	11	-13	96	1.2	90	12
Cc1ccccc1N=C1NC(=O)CS1	9	-8	98	1.1	98	2
COc1ccc(/C(N)=N/OC(=O)Cc2cccs2)cc1OC	6	20	98	2	111	-12
O=C(C1COc2ccccc2O1)N1CCc2ccccc21 (stereo unspecified)	5	50	99	1.9	131*	-34
COc1cccc(C2c3[nH]c4ccccc4c3CCN2CCCn2cccn2)c1 (stereo unspecified)	-31	6	132	.	90	9
O=C(c1cccc(F)c1)N1CCN(Cc2c[nH]c3ccccc23)CC1	-81	10	168*	1.2	93	7
COc1ccc(C(=O)COC(=O)c2cccnc2Cl)c(OC)c1	1	50	102	1.8	141*	-47
CS(=O)(=O)c1ccc2nc(NC(=O)c3ccco3)sc2c1	12	64	94	2.3	131*	-34
Cc1cccc(-c2nnc(-c3ccc(N)cc3)o2)c1	22	57	84	4*	147*	-51
Fc1ccc(-c2cnc(-c3cccs3)o2)cc1	-10	70	111	1.8	142*	-47
CCCCNC(=O)N(C)c1nc2ccccc2s1	-12	74	114	2.6	133*	-38
CC(C)CCn1cnc2c(sc3nc4c(cc32)CSC(C)(C)C4)c1=O	0	231*	102	0.99	118	-20
Cc1nc2c(ccc3nc(NC(=O)C4CC4)sc32)s1	-67	25	157*	4.7*	156*	-61
CC1CCc2c(sc3ncn(CCO)c(=O)c23)C1 (stereo unspecified)	-19	88	117	2.1	138*	-42
CCOc1ccc2nc(SCC(=O)N(C)C)[nH]c2c1	4	39	99	2.5	133*	-36
O=C(/C=C/c1ccco1)Nc1ccc2c(c1)OCO2	12	120	92	4.6*	127	-30
CC(C)CCNC(=O)NC(=O)COC(=O)/C=C/c1cc(Br)ccc1F	-10	34	108	1.3	110	-10
O=c1cc(-c2cccs2)oc2ccc(Cl)cc12	-19	36	116	3.2	147*	-53
COc1ccc(C(=O)Nc2ccc(Cl)c(Cl)c2)c(OC)n1	-40	42	136*	4.6*	131*	-34
CCOc1cc(/C=N/Nc2cccc(C(=O)O)c2)ccc1OC(=O)c1ccccc1	55*	39	56	12*	28	77*
Cc1cccc(NC(=O)c2c(C)nn(-c3ccccc3)c2Cl)c1	6	40	98	1.9	116	-20
COc1cc(/C=C(\C#N)C(=O)c2c[nH]c3ccccc23)cc(OC)c1O	13	20	96	1.2	98	0
Nc1c2c(nc3sc4c(c13)CCCCC4)CCCCC2	-4	185*	106	4*	145*	-51
